Kir21 block = inhibitors of mouse Kir2.1 inward-rectifier potassium channel | 310,000 tested, 0.85% active | B-score at 10 µM | HEK293-Kir2.1, FluxOR thallium flux fluorescence; stronger effect = lower value;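 active = fluorescence ratio B-score at or below minus 3 SD of library scores, with starting-brightness B-score within 2 SD, cut at about -4.2 in these data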;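 also: channel flux triggered by added potassium and thallium sulfate stimulus; B-score of peak minus minimum fluorescence over baseline after thallium stimulus; more negative B-score means stronger Kir2.1 block with less thallium influx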
KCNQ1 block = inhibitors of human KCNQ1 channel, primary screen, cell-based, thallium flux, high-throughput. 310,000 tested, 1.3% active. AID 2642, 2010. CHO-K1 KCNQ1, FluxOR thallium flux fluorescence; stronger effect = higher value. Potassium voltage-gated channel subfamily KQT member 1 (Homo sapiens), P51787. B-score at 10 µM;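 active = compounds whose thallium flux B-score, printed positive for inhibition, exceeds three library SD while starting fluorescence stays within three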;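 also: channel opened by potassium depolarization with thallium stimulus after 20 min compound exposure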
Target sequence (P51787 whole entry, looked up): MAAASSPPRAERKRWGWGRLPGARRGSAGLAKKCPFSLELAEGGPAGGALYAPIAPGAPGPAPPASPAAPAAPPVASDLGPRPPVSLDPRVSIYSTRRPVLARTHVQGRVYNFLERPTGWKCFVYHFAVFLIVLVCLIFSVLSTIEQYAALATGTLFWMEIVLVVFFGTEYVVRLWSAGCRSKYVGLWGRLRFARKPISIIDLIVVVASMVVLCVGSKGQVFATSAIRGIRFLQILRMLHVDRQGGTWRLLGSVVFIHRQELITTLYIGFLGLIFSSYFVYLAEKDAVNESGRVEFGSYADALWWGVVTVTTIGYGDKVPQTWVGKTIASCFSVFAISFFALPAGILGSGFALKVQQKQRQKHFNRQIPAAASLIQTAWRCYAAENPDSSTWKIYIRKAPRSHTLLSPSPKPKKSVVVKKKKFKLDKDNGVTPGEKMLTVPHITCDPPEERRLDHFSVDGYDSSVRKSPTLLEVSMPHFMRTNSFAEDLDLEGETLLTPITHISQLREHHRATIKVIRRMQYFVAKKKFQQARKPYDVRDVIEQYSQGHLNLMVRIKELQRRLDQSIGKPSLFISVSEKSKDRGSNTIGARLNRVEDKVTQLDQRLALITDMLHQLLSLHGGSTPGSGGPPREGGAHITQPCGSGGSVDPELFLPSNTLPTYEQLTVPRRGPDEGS
hERG protect = hERG rescue from dofetilide block, primary screen, cell-based, CHO-hERG, FluxOR thallium flux, dofetilide IC70; Voltage-gated inwardly rectifying potassium channel KCNH2 (Homo sapiens), Q12809; activation (rescue from dofetilide block), less the hit threshold, % at 10 µM; dofetilide IC70 present; 310,000 tested, 0.51% active;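 active = activation above the mean of controls blocked by dofetilide plus 5 SD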;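 also: thallium influx through hERG after potassium depolarization seen as dye fluorescence rise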
KCNK9 inh = KCNK9 potassium channel inhibitors, primary screen, HEK293 cells, thallium flux. Potassium channel subfamily K member 9 (Homo sapiens), Q9NPC2. FluxOR thallium flux fluorescence; stronger effect = lower value. B-score at 10 µM. 310,000 tested, 1.2% active. AID 488922, 2010;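 active = ratio B-score over 3 SD below the library mean, with starting fluorescence within 5 SD of its mean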;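 also: negative B-score means less thallium flux so channel inhibition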
KCNQ1 act = potentiators or activators of KCNQ1 channel, primary screen, cell-based, thallium flux, high-throughput; Potassium voltage-gated channel subfamily KQT member 1 (Homo sapiens), P51787; CHO-K1 KCNQ1, thallium flux FluxOR fluorescence; stronger effect = higher value; B-score at 10 µM; 310,000 tested, 0.35% active;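 active = fluorescence ratio B-score, a plate-corrected score, at least three library SD, with initial intensity B-score within 5 SD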
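Assay system: CHO-K1 cells stably expressing KCNQ1; Medium: assay buffer with matched DMSO; Also added: K+/Tl+ depolarizing stimulus; Dosing: single dose; Timing: dye 90 min, compound 20 min, room temperature; Measured by: kinetic FluxOR thallium fluorescence, 10-s 1-Hz baseline, 110-s post-stimulus read; Read-out: peak-minus-minimum fluorescence over initial fluorescence, negative-control normalized, B-scored.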
KCNK3 block = human KCNK3 channel inhibitors, primary screen, CHO cells, FluxOR thallium flux, B-score. AID 602410, 2012. FluxOR fluorescence; stronger effect = lower value. Potassium channel subfamily K member 3 (Homo sapiens), O14649. B-score at 10 µM. 340,000 tested, 0.84% active;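 active = B-score under library mean minus 4 SD, starting fluorescence ratio at most library mean plus 5 SD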;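 also: more negative B-score means stronger inhibition of thallium flux through KCNK3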
* = called active by the depositor; i = inactive; · = not tested or not shown. Compounds with a hit are over-represented: about 3.7% of the library has one in this group of screens.

SMILES	Kir21 block	KCNQ1 block	hERG protect	KCNK9 inh	KCNQ1 act	KCNK3 block
CCCCn1c(NCc2ccccc2NS(=O)(=O)c2ccc(C)cc2)nc2ccccc21	-3.1	7*	-2	-7.1*	i	i
COc1cccc(CNCc2ccc(OC)cc2OC)c1	-1.9	i	-7	i	i	i
COC(=O)CNc1nc(Cl)nc(Nc2ccc(C)cc2)n1	-0.43	i	6.7*	i	i	i
CCc1ccc(/C=C2\Oc3c(ccc(O)c3CN3CCN(CCO)CC3)C2=O)cc1	-5.4	11*	-29	i	i	i
CC(NCc1cc(Br)ccc1OCC(=O)NCc1ccccc1)c1ccccc1 (stereo unspecified)	-16*	6*	-39	i	i	i
CCOC(=O)c1c(S(=O)(=O)NCCCc2ccco2)c(C)n(C)c1C	-1.2	i	-5	i	i	i
COC(=O)CSc1nc(C2CC2)cc(C(F)(F)F)c1C#N	-2	i	-12	i	i	i
Cc1ccc(N(Cc2ccco2)C(=O)c2ccc(N3CCCCC3)c([N+](=O)[O-])c2)cc1	0.87	8*	-7	i	i	i
COC(=O)c1ccccc1S(=O)(=O)N1CCC(C(=O)Nc2ccc(N3CCOCC3)cc2)CC1	·	·	·	·	·	i
COc1ccccc1-n1c(SCC(=O)NC2CCS(=O)(=O)C2)nc2cc([N+](=O)[O-])ccc21 (stereo unspecified)	0.88	i	2	i	i	i
O=C(c1cccc(OC2CCN(Cc3ccc(F)cc3Cl)CC2)c1)N1CCCC1	-4.7*	i	-7	i	i	i
Cc1cnc(C(=O)OC(C(=O)c2ccccc2)c2ccccc2)cn1 (stereo unspecified)	·	·	·	·	·	i
COc1c(N)c2c(c([N+](=O)[O-])c1OC)C(=O)OC2	·	·	·	·	·	i
CC(C)[C@H](NC(=O)c1ccc(C(C)(C)C)cc1)C(=O)N1CCN(Cc2ccc3c(c2)OCO3)CC1	·	·	·	·	·	i
O=C(NNc1ccccc1Br)C(O)(c1cccc(C(F)(F)F)c1)c1cccc(C(F)(F)F)c1	0.32	i	-6	-8.3*	i	i
Cc1ccc(Cn2ncc3c(NN)ncnc32)cc1	-0.49	i	-5	i	15*	i
COc1ccccc1/C=C/C=C1\Oc2c(ccc(O)c2CN(C)C)C1=O	-12	10*	-26	i	i	i
CCn1c(SCC(=O)Nc2ccc(N(C)C)cc2)nnc1-c1ccco1	0.77	i	-6	i	i	i
O=[N+]([O-])c1ccc(S(=O)(=O)NN=Cc2ccc(Cl)c(Cl)c2)cc1	·	·	·	·	·	i
CC(C)(C)OC(=O)C[C@H]1C/C=C\C[C@@H](CC(=O)N(CCO)Cc2ccccc2)C(=O)N[C@@H](Cc2ccccc2)COC1=O	·	·	·	·	·	i
C[C@@H](C(=O)OCC(=O)c1ccc(F)c(F)c1)N1C(=O)C2CCCCC2C1=O (stereo partly specified)	·	·	·	·	·	i
CN(C)c1ccc(C=c2c3cc([N+](=O)[O-])ccc3n3c2cc(-c2ccccc2)[n+]3C)cc1	·	·	·	·	·	i
CCCCn1nc(C(=O)NC2CCCCCC2)c2ccccc2c1=O	·	·	·	·	·	i
Cc1nnc(NC(=O)C2CCCN(S(=O)(=O)c3ccccc3C(F)(F)F)C2)s1 (stereo unspecified)	2	i	15*	i	i	i
COc1cc(NC(=O)Cn2cnc(S(=O)(=O)N3CCC(C)CC3)c2)cc(OC)c1OC	2.7	i	-7	i	i	-9*
SMILES	Kir21 block	KCNQ1 block	hERG protect	KCNK9 inh	KCNQ1 act	KCNK3 block
CCOC(=O)c1nnn(-c2nonc2N)c1CSc1nnc(N)s1	0.07	i	-5	i	i	i
O=c1oc2ccccc2c(Cl)c1CN1CCCCC1	-0.12	i	1	i	15*	i
O=c1ccc(-c2nc3ccccc3n2Cc2ccc(Cl)cc2)c[nH]1	-0.08	i	-12	i	10*	i
COC(=O)c1ccc(CNC(=O)COC(=O)/C=C/c2cc(OC)c(OC)c(OC)c2)cc1	·	·	·	·	·	i
CS(=O)(=O)CCC(C(=O)OCc1ccc(Cl)cc1)N1C(=O)c2ccccc2C1=O (stereo unspecified)	1.3	i	-9	i	i	i
CC(=O)NCCc1ccc(S(=O)(=O)Nc2ccc3c(c2)OCCO3)cc1	0.75	i	-3	i	i	i
COC(=O)CCC(=O)N1CCCC(N2CCN(c3cccc(C(F)(F)F)c3)CC2)C1 (stereo unspecified)	0	i	-6	i	i	i
CC(C)N1CC=C2C(C#N)=C(N)C(C#N)(C#N)[C@H](c3ccoc3)[C@H]2C1	-4.3	7*	-12	i	i	·
NNC(=O)c1cc(C23CC4CC(CC(C4)C2)C3)nc2ccccc12	0.45	6*	-10	i	i	i
COc1cc(C(=O)Nc2cc(C(F)(F)F)ccc2N2CCOCC2)ccc1OCC(=O)N1CCOCC1	1.2	i	-13	i	i	i
CCCCCCn1c2c(c(=N)c3c1CCC3)CCC2	-0.68	6*	-26	i	i	i
Cc1cc(C)n(-c2ccc(C(=O)Nc3ccc(C)c(S(=O)(=O)N4CCOCC4)c3)cc2)n1	0.46	i	-16	i	i	i
COc1ccc(C(C(=O)NC2CCCCC2)N(C(=O)c2snc(C(N)=O)c2N)c2ccc(OC)cc2OC)cc1 (stereo unspecified)	0.06	i	-8	i	i	i
CC(C)CN1CCN(Cc2cccc3cccnc23)CC1CCO (stereo unspecified)	0.57	i	-10	i	i	i
C=CCn1c(=S)[nH]c2cc(C(=O)N3CCN(c4ccccc4OC)CC3)ccc2c1=O	·	·	·	·	·	i
Cc1ccc(C(CNC(=O)Nc2ccc(Cl)cc2)N2CCN(C)CC2)cc1 (stereo unspecified)	-0.83	i	-15	i	i	i
O=C(CSc1nc2ccccc2n1Cc1ccc(Cl)cc1)N/N=C/c1ccc(C(=O)O)cc1	2.3	i	-5	-6.8*	i	i
Oc1c(Br)cc(Cl)cc1C=Nc1ccccc1Br	-1.3	i	11*	i	8*	i
O=C(NNC(=S)NC(=O)c1ccc(Br)cc1)c1cccc([N+](=O)[O-])c1	0.01	i	-1	i	21*	i

Assay outcomes deposited in PubChem BioAssay by Johns Hopkins Ion Channel Center.
